Calls of active or inactive are those of the source. The calls are words filed in the database; no cut-off is given here.
Legend:
[1] = system: HCT-116; experiment: Antiproliferative activity against human HCT116 cells after 96 hrs by MTT assay; assay type: functional, cell-based; settings: HCT-116, 96 h
[2] = target: Histone deacetylase 1 (Homo sapiens, UniProt Q13547); experiment: Inhibition of recombinant C-terminal His/FLAG-tagged HDAC1 (unknown origin) expressed in baculovirus infected Sf9 insect cells using Ac-peptide as substrate preincubated for 15 mins followed by substrate addition and measured after 1 hr
[3] = target: Phosphatidylinositol 4,5-bisphosphate 3-kinase catalytic subunit alpha isoform (Homo sapiens, UniProt P42336); experiment: Inhibition of recombinant human PI3Kalpha using PIP2 as substrate incubated for 1 hr by kinase-glo assay
[4] = system: HCT-116; experiment: Induction of cell cycle arrest in human HCT116 cells assessed as accumulation at G2/M phase at 500 nM after 24 hrs by propidium iodide/RNase staining-based FACS analysis; assay type: functional
How it was run: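 HCT116 cells cultured overnight in 6-well plates, exposed to compound at various concentrations for 24 h; FxCycle PI/RNase staining and flow cytometry for cell cycle phase distribution.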

[5] = system: Bel-7402; experiment: Antiproliferative activity against human Bel7402 cells after 96 hrs by MTT assay; assay type: functional, cell-based; settings: Bel-7402, 96 h
[6] = system: MDA-MB-453; experiment: Antiproliferative activity against human MDA-MB-453 cells after 96 hrs by MTT assay; assay type: functional, cell-based; settings: MDA-MB-453, 96 h
[7] = system: HGC-27; experiment: Antiproliferative activity against human HGC27 cells after 96 hrs by MTT assay; assay type: functional, cell-based; settings: HGC-27, 96 h
[8] = system: Huh-7; experiment: Antiproliferative activity against human HuH7 cells after 96 hrs by MTT assay; assay type: functional, cell-based; settings: Huh-7, 96 h
[9] = system: Capan-2; experiment: Antiproliferative activity against human Capan2 cells after 96 hrs by MTT assay; assay type: functional, cell-based; settings: Capan-2, 96 h
[10] = system: SW1990; experiment: Antiproliferative activity against human SW1990 cells after 96 hrs by MTT assay; assay type: functional, cell-based; settings: SW1990, 96 h
[11] = system: DU-145; experiment: Antiproliferative activity against human DU145 cells after 96 hrs by MTT assay; assay type: functional, cell-based; settings: DU-145, 96 h
[12] = system: HepG2; experiment: Antiproliferative activity against human HepG2 cells after 96 hrs by MTT assay; assay type: functional, cell-based; settings: HepG2, 96 h
[13] = system: K562; experiment: Antiproliferative activity against human K562 cells after 96 hrs by MTT assay; assay type: functional, cell-based; settings: K562, 96 h
[14] = system: HCT-116; experiment: Induction of apoptosis in human HCT116 cells assessed as live cells at 500 nM after 48 hrs by Annexin V-FITC/propidium iodide staining-based flow cytometric analysis (reference value: 89.6%); assay type: functional
[15] = system: HCT-8; experiment: Antiproliferative activity against human HCT8 cells after 96 hrs by MTT assay; assay type: functional, cell-based; settings: HCT-8, 96 h
[16] = system: HCT-116; experiment: Induction of apoptosis in human HCT116 cells assessed as necrotic cells at 500 nM after 48 hrs by Annexin V-FITC/propidium iodide staining-based flow cytometric analysis (reference value: 5.23%); assay type: functional
[17] = system: MCF7; experiment: Antiproliferative activity against human MCF7 cells after 96 hrs by MTT assay; assay type: functional, cell-based; settings: MCF7, 96 h
[18] = system: U-87 MG; experiment: Antiproliferative activity against human U87 cells after 96 hrs by MTT assay; assay type: functional, cell-based, U-87MG ATCC
[19] = system: HCT-116; experiment: Induction of apoptosis in human HCT116 cells assessed as late apoptotic cells at 500 nM after 48 hrs by Annexin V-FITC/propidium iodide staining-based flow cytometric analysis (reference value: 3.87%); assay type: functional
[20] = system: HCT-116; experiment: Induction of apoptosis in human HCT116 cells assessed as early apoptotic cells at 500 nM after 48 hrs by Annexin V-FITC/propidium iodide staining-based flow cytometric analysis (reference value: 1.33%); assay type: functional
[21] = system: NCI-H460; experiment: Antiproliferative activity against human NCI-H460 cells after 96 hrs by MTT assay; assay type: functional, cell-based; settings: NCI-H460, 96 h
[22] = system: THP-1; experiment: Antiproliferative activity against human THP1 cells after 96 hrs by MTT assay; assay type: functional, cell-based; settings: THP-1, 96 h
[23] = system: NCI-H1299; experiment: Antiproliferative activity against human NCI-H1299 cells after 96 hrs by MTT assay; assay type: functional, cell-based; settings: NCI-H1299, 96 h
[24] = system: HCT-116; experiment: Potency index, ratio of IC50 for SAHA to test compound IC50 for human HCT116 cells; assay type: functional

Chain of Histone deacetylase 1 (Q13547 whole entry, canonical isoform): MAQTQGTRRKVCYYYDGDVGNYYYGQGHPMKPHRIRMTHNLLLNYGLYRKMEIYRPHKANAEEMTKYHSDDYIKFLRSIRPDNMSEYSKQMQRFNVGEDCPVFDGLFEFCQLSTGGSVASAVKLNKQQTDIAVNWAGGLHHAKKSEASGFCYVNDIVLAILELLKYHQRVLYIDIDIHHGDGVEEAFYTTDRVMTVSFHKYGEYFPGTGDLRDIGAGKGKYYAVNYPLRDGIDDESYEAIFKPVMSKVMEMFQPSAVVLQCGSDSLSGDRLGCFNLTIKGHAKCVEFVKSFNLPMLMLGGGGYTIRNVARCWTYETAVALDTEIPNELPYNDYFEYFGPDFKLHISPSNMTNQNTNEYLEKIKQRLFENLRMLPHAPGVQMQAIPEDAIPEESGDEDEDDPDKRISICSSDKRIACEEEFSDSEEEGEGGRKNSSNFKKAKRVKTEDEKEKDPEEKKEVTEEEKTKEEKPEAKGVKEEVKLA
Chain of Phosphatidylinositol 4,5-bisphosphate 3-kinase catalytic subunit alpha isoform (P42336 whole entry, canonical isoform): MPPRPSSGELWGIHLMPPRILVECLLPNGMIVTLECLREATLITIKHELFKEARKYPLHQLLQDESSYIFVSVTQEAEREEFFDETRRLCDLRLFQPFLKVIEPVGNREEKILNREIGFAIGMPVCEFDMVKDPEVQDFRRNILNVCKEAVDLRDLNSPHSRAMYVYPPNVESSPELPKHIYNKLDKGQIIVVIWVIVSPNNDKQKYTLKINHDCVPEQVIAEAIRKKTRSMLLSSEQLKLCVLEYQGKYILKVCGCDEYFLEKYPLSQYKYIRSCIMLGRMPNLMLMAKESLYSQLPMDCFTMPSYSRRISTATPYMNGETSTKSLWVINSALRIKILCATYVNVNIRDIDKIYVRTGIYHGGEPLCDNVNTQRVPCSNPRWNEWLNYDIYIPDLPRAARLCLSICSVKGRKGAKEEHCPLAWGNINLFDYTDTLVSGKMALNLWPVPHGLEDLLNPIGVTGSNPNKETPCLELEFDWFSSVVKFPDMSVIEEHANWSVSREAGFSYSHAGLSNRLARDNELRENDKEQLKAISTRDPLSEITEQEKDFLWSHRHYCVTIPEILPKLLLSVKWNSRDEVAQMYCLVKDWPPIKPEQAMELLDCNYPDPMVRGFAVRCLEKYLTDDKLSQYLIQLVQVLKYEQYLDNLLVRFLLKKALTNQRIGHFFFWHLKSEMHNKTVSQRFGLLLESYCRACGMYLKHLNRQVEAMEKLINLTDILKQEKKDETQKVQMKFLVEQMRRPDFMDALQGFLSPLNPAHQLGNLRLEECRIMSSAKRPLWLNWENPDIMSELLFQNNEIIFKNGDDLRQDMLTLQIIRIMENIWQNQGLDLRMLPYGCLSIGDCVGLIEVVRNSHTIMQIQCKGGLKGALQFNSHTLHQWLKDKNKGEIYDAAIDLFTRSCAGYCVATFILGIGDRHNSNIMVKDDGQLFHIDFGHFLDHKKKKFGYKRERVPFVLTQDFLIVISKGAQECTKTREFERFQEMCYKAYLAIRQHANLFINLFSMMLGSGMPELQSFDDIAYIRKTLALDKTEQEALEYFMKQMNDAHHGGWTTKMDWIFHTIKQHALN

IC50 [1] [nM] | IC50 [2] [nM] | IC50 [3] [nM] | Compound | also measured
> 10000 | 37 | 1.3 | COc1ncc(-c2cc(OCCCC(=O)NO)c3ncnc(C)c3c2)cc1NS(=O)(=O)c1ccc(F)cc1F | 
4600 | 5.3 | 43 | COc1ncc(-c2cc(OCCNc3ncc(C(=O)NO)cn3)c3ncnc(C)c3c2)cc1F | 
2100 | 4 | 43 | COc1ncc(-c2cc(OCCCNc3ncc(C(=O)NO)cn3)c3ncnc(C)c3c2)cc1F | 
530 | 1.7 | 1.8 | COc1ncc(-c2cc(OCCN(C)c3ncc(C(=O)NO)cn3)c3ncnc(C)c3c2)cc1NS(=O)(=O)c1ccc(F)cc1F | 
1300 |  |  | Nc1cc(C(F)(F)F)c(-c2cc(N3CCOCC3)nc(N3CCOCC3)n2)cn1 [BUPARLISIB] | Activity [4]: Active; IC50 [5]: 13000 nM; IC50 [6]: 370 nM; IC50 [7]: 990 nM; IC50 [8]: 2000 nM; IC50 [9]: 42000 nM; IC50 [10]: 1300 nM; IC50 [11]: 45000 nM; IC50 [12]: 3200 nM; IC50 [13]: 7900 nM; Activity [14]: 84.7%; IC50 [15]: 1700 nM; Activity [16]: 3.46%; IC50 [17]: 5700 nM; IC50 [18]: 4800 nM; Activity [19]: 6.61%; Activity [20]: 5.22%; IC50 [21]: 3200 nM; IC50 [22]: 12000 nM; IC50 [23]: 3600 nM
> 10000 | 42 | 5.1 | COc1ncc(-c2cc(OCCCCCC(=O)NO)c3ncnc(C)c3c2)cc1NS(C)(=O)=O | 
96 | 2 | 43 | COc1ncc(-c2cc(OCCN(c3ncc(C(=O)NO)cn3)C(C)C)c3ncnc(C)c3c2)cc1F | 
11000 | 4.9 | 4 | COc1ncc(-c2cc(OCCCCCCCCC(=O)NO)c3ncnc(C)c3c2)cc1NS(C)(=O)=O | 
1400 | 3.3 | 54 | COc1ncc(-c2cc(OCCCCCCCC(=O)NO)c3ncnc(C)c3c2)cc1F | 
39 | 2.6 | 72 | CCN(CCOc1cc(-c2cnc(OC)c(F)c2)cc2c(C)ncnc12)c1ncc(C(=O)NO)cn1 | 
1200 | 37 | 30 | COc1ncc(-c2cc(OCCCCCC(=O)NO)c3ncnc(C)c3c2)cc1F | 
250 | 3.3 | 48 | COc1ncc(-c2cc(OCCCCN(C)c3ncc(C(=O)NO)cn3)c3ncnc(C)c3c2)cc1F | 
3400 | 2.1 | 3.9 | COc1ncc(-c2cc(OCCCCCCCC(=O)NO)c3ncnc(C)c3c2)cc1NS(C)(=O)=O | 
100 | 2.5 | 213 | COc1ccc(-c2cc(OCCCN(C)c3ncc(C(=O)NO)cn3)c3ncnc(C)c3c2)cn1 | 
 |  |  | O=C(CCCCCCC(=O)Nc1ccccc1)NO [VORINOSTAT] | Activity [4]: Active; Activity [14]: 87.7%; Activity [16]: 4.33%; Activity [19]: 5.21%; Activity [20]: 2.72%
800 | 3.7 | 143 | COc1ccc(-c2cc(OCCCCCCCC(=O)NO)c3ncnc(C)c3c2)cn1 | 
350 | 303 | 0.6 | COc1ncc(-c2cc(OCCCCC(=O)NO)c3ncnc(C)c3c2)cc1NS(=O)(=O)c1ccc(F)cc1F | 
760 | 3 | 162 | COc1ccc(-c2cc(OCCCCCCCCC(=O)NO)c3ncnc(C)c3c2)cn1 | 

IC50 [1] [nM] | IC50 [2] [nM] | IC50 [3] [nM] | Compound | also measured
30 | 1.3 | 73 | COc1ncc(-c2cc(OCCN(C)c3ncc(C(=O)NO)cn3)c3ncnc(C)c3c2)cc1F | 
1500 | 1.8 | 0.63 | COc1ncc(-c2cc(OCCCCCCCC(=O)NO)c3ncnc(C)c3c2)cc1NS(=O)(=O)c1ccc(F)cc1F | 
39 | 1.6 | 82 | COc1ccc(-c2cc(OCCN(c3ncc(C(=O)NO)cn3)C(C)C)c3ncnc(C)c3c2)cn1 | 
4000 | 8.9 | 0.9 | COc1ncc(-c2cc(OCCCCCCCCC(=O)NO)c3ncnc(C)c3c2)cc1NS(=O)(=O)c1ccc(F)cc1F | 
1400 | 84 | 51 | COc1ccc(-c2cc(OCCCCC(=O)NO)c3ncnc(C)c3c2)cn1 | 
22 | 2.1 | 195 | CCN(CCOc1cc(-c2ccc(OC)nc2)cc2c(C)ncnc12)c1ncc(C(=O)NO)cn1 | 
82 | 2.4 | 94 | COc1ncc(-c2cc(OCCCN(C)c3ncc(C(=O)NO)cn3)c3ncnc(C)c3c2)cc1F | 
> 10000 | 166 | 68 | COc1ccc(-c2cc(OCC(=O)NO)c3ncnc(C)c3c2)cn1 | 
7200 | 6.3 | 0.69 | COc1ncc(-c2cc(OCCCCCCC(=O)NO)c3ncnc(C)c3c2)cc1NS(=O)(=O)c1ccc(F)cc1F | 
540 | 30 | 58 | COc1ccc(-c2cc(OCCCCCC(=O)NO)c3ncnc(C)c3c2)cn1 | 
> 10000 | 91 | 73 | COc1ccc(-c2cc(OCCCC(=O)NO)c3ncnc(C)c3c2)cn1 | 
2900 | 11 | 1.1 | COc1ncc(-c2cc(OCCCN(C)c3ncc(C(=O)NO)cn3)c3ncnc(C)c3c2)cc1NS(=O)(=O)c1ccc(F)cc1F | 
580 | 2.2 | 116 | COc1ncc(-c2cc(OCCCCCCCCC(=O)NO)c3ncnc(C)c3c2)cc1F | 
5 |  |  | COc1ccc(-c2nc(N3CCOCC3)c3sc(CN(C)c4ncc(C(=O)NO)cn4)cc3n2)cn1 [FIMEPINOSTAT] | IC50 [5]: 13 nM; IC50 [6]: 9 nM; IC50 [7]: 41 nM; IC50 [8]: 560 nM; IC50 [9]: 7 nM; IC50 [10]: 180 nM; IC50 [11]: 560 nM; IC50 [12]: 15 nM; IC50 [13]: 280 nM; IC50 [15]: 5 nM; IC50 [17]: 41 nM; IC50 [18]: 7 nM; IC50 [21]: 150 nM; IC50 [23]: 25 nM
140 | 1.3 | 102 | COc1ccc(-c2cc(OCCCCCCC(=O)NO)c3ncnc(C)c3c2)cn1 | Ratio IC50 [24]: 10
9300 | 11 | 41 | COc1ncc(-c2cc(OCCCCNc3ncc(C(=O)NO)cn3)c3ncnc(C)c3c2)cc1F | 
37000 | 1.3 | 2.3 | COc1ncc(-c2cc(OCCCCCCC(=O)NO)c3ncnc(C)c3c2)cc1NS(C)(=O)=O | 
540 | 39 | 0.66 | COc1ncc(-c2cc(OCCCCCC(=O)NO)c3ncnc(C)c3c2)cc1NS(=O)(=O)c1ccc(F)cc1F | 
